Test results: publication PMC4589248 (Biochemical and biophysical research communications, 2015)
Each block holds one compound with its values, some of them ahead of it.

Experiments:
[1] = test system: Caco-2 cells; test: Uptake of BODIPY FL-C16 and BODIPY FL-C5 in Caco-2 cells; assay type: cell-based, human
[2] = test system: INS-1E cells; test: Nuclear integrity; assay type: cell-based; conditions: PA 0-500 μM, Grassofermata 0-50 μM
[3] = test system: C57BL/6 male mice; test: Inhibition of 13C-oleate absorption in mice; assay type: in vivo; conditions: single oral dose 300 mg/kg, 6 hrs post-label administration
Procedure, shortened: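 Male C57BL/6 mice, 12 per group, fasted 12 h and given tyloxapol 500 mg/kg i.p. Gavaged with test compound 300 mg/kg in flaxseed oil or with oil alone. After 1 h, received flaxseed oil containing 500 mg/kg 13C-oleate. Plasma collected at 0.5, 2 and 6 h, Folch-extracted with nonadecanoic acid as internal standard. GC-MS in SIM mode, m/z 296 (12C) and 314 (13C oleate methyl ester). Mean ± SE of 10–12 mice.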

[4] = test system: HepG2 cells; test: Uptake of BODIPY FL-C16 and BODIPY FL-C5 in HepG2 cells; assay type: cell-based
[5] = test system: HepG2 cells; test: Palmitate-induced lipid accumulation; assay type: cell-based; conditions: 50 μM compound, each concentration of PA (0-500 μM), 24 hrs
[6] = test system: HepG2 cells; test: Nuclear integrity; assay type: cell-based; conditions: PA 0-500 μM, Grassofermata 0-50 μM
[7] = test system: human adipocytes; test: C1-BODIPY-C12 fatty acid uptake inhibition in primary human adipocytes; assay type: cell-based; conditions: read-out: IC50, inhibition of C1-BODIPY-C12 uptake
Procedure, shortened: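 Primary human preadipocytes seeded at 1.5x10^4 cells/well in alpha-MEM with 10 % FBS. Differentiated for 6 days with 540 μM IBMX plus 1 μM rosiglitazone, then kept without them until lipid droplets appeared. C1-BODIPY-C12 uptake read as cell-associated fluorescence at 485/528 nm across test compound concentrations. IC50 by non-linear dose-response fit; 3 experiments in triplicate.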

[8] = test system: INS-1E cells; test: Palmitate-induced lipid accumulation; assay type: cell-based; conditions: 50 μM compound, each concentration of PA (0-500 μM), 24 hrs
Procedure, shortened: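 INS-1E cells, 96 h after plating, treated for 24 h with BSA-conjugated palmitate (0–500 μM, 2.5:1 PA:BSA) with or without test compound (0–50 μM). Stained with 30 μM Nile Red for 30 min at 37 °C and read at ex/em 485/590 nm. Results as AFU per 10^6 cells; 3 experiments in triplicate.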

[9] = Grassofermata level in mouse plasma; assay type: in vivo, mice; conditions: male, C57BL/6, mouse, oral, 300 mg/kg
Procedure, shortened: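 Male C57BL/6 mice, 10 weeks old, in groups of 12, fasted 12 h and given tyloxapol 500 mg/kg i.p. They then received test compound 300 mg/kg in flaxseed oil by gavage, followed 1 h later by a 13C-oleate bolus. Plasma (EDTA) taken 0.5, 2 and 6 h after oleate. Plasma mixed with acetonitrile containing an analogue internal standard, acidified with TFA and centrifuged. Analysed by LC-MS/MS (C18, 457.1→411.1) against a 0.09–3.3 ng/μl standard curve.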

[10] = test system: INS-1E cells; test: C1-BODIPY-C12 fatty acid uptake inhibition in INS-1E pancreatic β-cells; assay type: cell-based; conditions: read-out: IC50, inhibition of C1-BODIPY-C12 uptake
Procedure, shortened: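 INS-1E cells kept in RPMI 1640 with 5 % FBS, 1 mM pyruvate, 50 μM 2-mercaptoethanol and 10 mM HEPES at 37 °C, 5 % CO2. Seeded at 2x10^5 cells/well on collagen and used after 96 h. C1-BODIPY-C12 uptake read as cell-associated fluorescence at 485/528 nm against test compound concentration. IC50 by non-linear dose-response fit; 3 experiments in triplicate, mean ± SE.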

[11] = test system: primary mouse hepatocytes; test: Palmitate-induced lipid accumulation; assay type: cell-based, mice; conditions: 50 μM compound, each concentration of PA (0-500 μM)
Procedure, shortened: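 Hepatocytes isolated from 10–12-week 129S1/SvImJ mice and plated on collagen at 1.5x10^4 cells/well in DMEM with FBS, glucagon, hydrocortisone, EGF and insulin. Treated after 4–5 h of attachment with BSA-conjugated palmitate (0–500 μM, 2.5:1) with or without test compound (0–50 μM). Lipid measured by 30 μM Nile Red, 30 min at 37 °C, 485/590 nm. AFU per 10^6 cells; 3 experiments in triplicate.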

[12] = test system: HepG2 cells; test: C1-BODIPY-C12 uptake in HepG2 cells; assay type: cell-based
Procedure, shortened: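 Inhibition kinetics in HepG2 cells using 7 test compound concentrations (1.25–15 μM) and 4 C1-BODIPY-C12 concentrations (2.5–10 μM). The plate reader's injectors dispensed compound, then added substrate at timed intervals. Initial uptake rates measured over 90 s by fluorescence. Best-fit inhibition model chosen by enzyme-kinetics analysis; points are mean with SD.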

[13] = test system: C2C12 cells; test: C1-BODIPY-C12 fatty acid uptake inhibition in C2C12 myocytes; assay type: cell-based; conditions: Mus musculus, C2C12, read-out: IC50, inhibition of C1-BODIPY-C12 uptake
Procedure, shortened: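 C2C12 mouse myoblasts grown in DMEM with 10 % FBS and 2 mM L-glutamine at 37 °C, 5 % CO2. Differentiated for 96 h at 8x10^4 cells/well in DMEM with 10 % horse serum. Uptake of fluorescent C1-BODIPY-C12 read as cell-associated fluorescence at ex/em 485/528 nm across a range of test compound concentrations. IC50 from non-linear dose-response regression; 3 experiments in triplicate, mean ± SE.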

[14] = test system: primary mouse hepatocytes; test: Nuclear integrity; assay type: cell-based, mice; conditions: primary murine hepatocytes; PA 0-500 μM, Grassofermata 0-50 μM
[15] = test system: cell lines that are models for intestines, liver, muscle and pancreas; test: Fatty acid uptake inhibition, summary over cell lines; assay type: cell-based; conditions: read-out: IC50, inhibition of fatty acid uptake
[16] = test system: HsFATP2; conditions: 80 μM; yeast expressing HsFATP2; cited from earlier work
[17] = test system: Caco-2 cells; conditions: 100 μM; cited from earlier work

- IC50 ([1]; Homo sapiens, Caco-2, read-out: IC50, inhibition of BODIPY FL-C16 uptake): 13.5 ± 1.1 µM
- IC50 ([4]; Homo sapiens, HepG2, read-out: IC50, inhibition of BODIPY FL-C16 uptake): 17.3 ± 2.5 µM
- IC50 [7]: 58.2 µM
- concentration at 0.5 h [9]: 2.1 ± 0.6 µg/mL
- concentration at 2 h [9]: 3.4 ± 0.7 µg/mL
- concentration at 6 h [9]: 2.9 ± 0.7 µg/mL
- IC50 [10]: 8.3 µM
- IC50 [13]: 10.6 µM
- IC50 [15]: 8 to 11 µM
Compound: O=c1cc(-c2ccc([N+](=O)[O-])cc2)[nH]c2c(-c3ccc(Cl)cc3)c(Cc3ccccc3)nn12 [Grassofermata, 2-benzyl-3-(4-chlorophenyl)-5-(4-nitrophenyl)pyrazolo[1,5-a]pyrimidin-7(4H)-one]
- effect on transport of BODIPY FL-C5 ([1]; Caco-2, medium chain FA analog): did not affect
- DAPI staining (nuclear integrity) [2]: reduced DAPI staining of cells in a dose dependent manner
- reduction of the levels of labeled oleate in plasma [3]: 37%
- effect on transport of BODIPY FL-C5 ([4]; HepG2, medium chain FA analog): did not affect
- accumulation of lipid (Nile Red) [5]: significantly reduced
- DAPI staining (nuclear integrity) [6]: reduced DAPI staining of cells in a dose dependent manner
- accumulation of lipid (Nile Red) [8]: significantly reduced
- accumulation of lipid (Nile Red) [11]: significantly reduced
- mechanism of inhibition of C1-BODIPY-C12 uptake ([12]; HepG2, Grassofermata 1.25-15 μM, C1-BODIPY-C12 2.5-10 μM): non-competitive mechanism of inhibition
- DAPI staining (nuclear integrity) [14]: reduced DAPI staining of cells in a dose dependent manner

Compound: CCCCCCCCCCC[C@@H](C[C@@H]1OC(=O)[C@H]1CCCCCC)OC(=O)[C@H](CC(C)C)NC=O [Orlistat, reference compound]
- effect on C1-BODIPY-C12 uptake ([12]; standard FA transport assay, cell line not stated for Orlistat): no effect

Compound: CN(C)CCCN1c2ccccc2Sc2ccc(Cl)cc21 [chlorpromazine]
- inhibition of C1-BODIPY-C12 uptake [16]: intermediate levels of inhibition
- inhibition of FA uptake [17]: 30–50%

Compound: CN1CCN(C2=Nc3cc(Cl)ccc3Nc3ccccc32)CC1 [clozapine, Clozapine]
- inhibition of C1-BODIPY-C12 uptake [16]: intermediate levels of inhibition
- inhibition of FA uptake [17]: 30–50%
